Key:
Toll-like receptor 8 = target: T1, Toll-like receptor 8 (Homo sapiens, UniProt Q9NR97); test: Agonist activity at human TLR8 expressed in HEK293 cells assessed as induction of receptor activation incubated for 6 hrs by NF-kappaB-luciferase reporter gene assay; assay type: cell-based; settings: hek293, 6 h
T1 sequence (Q9NR97 whole entry): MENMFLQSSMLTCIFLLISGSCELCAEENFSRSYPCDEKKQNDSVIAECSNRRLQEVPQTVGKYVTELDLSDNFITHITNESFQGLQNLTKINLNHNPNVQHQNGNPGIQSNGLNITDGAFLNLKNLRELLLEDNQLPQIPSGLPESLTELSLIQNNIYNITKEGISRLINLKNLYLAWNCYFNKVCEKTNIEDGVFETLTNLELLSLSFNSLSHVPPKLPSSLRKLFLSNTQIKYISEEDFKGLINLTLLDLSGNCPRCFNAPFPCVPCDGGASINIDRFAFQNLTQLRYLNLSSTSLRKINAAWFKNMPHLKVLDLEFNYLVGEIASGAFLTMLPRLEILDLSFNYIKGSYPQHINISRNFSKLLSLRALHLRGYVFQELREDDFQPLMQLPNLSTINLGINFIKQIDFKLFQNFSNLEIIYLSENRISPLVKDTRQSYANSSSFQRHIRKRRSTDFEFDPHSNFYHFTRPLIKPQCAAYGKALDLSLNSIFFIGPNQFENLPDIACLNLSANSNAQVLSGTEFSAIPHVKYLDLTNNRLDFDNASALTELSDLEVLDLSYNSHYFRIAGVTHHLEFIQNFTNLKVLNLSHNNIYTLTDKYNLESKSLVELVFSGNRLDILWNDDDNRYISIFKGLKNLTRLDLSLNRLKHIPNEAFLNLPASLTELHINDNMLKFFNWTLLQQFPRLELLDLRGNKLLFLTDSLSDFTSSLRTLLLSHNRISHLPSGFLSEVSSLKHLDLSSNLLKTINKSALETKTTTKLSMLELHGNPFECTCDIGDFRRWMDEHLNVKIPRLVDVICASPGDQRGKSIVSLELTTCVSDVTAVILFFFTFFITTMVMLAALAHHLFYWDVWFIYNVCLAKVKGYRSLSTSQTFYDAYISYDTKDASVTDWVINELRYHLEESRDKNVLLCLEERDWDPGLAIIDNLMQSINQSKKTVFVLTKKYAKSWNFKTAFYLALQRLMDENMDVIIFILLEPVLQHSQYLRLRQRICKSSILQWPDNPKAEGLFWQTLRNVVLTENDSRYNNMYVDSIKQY
Outline: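 HEK293 cells transiently transfected overnight at 37°C with CMV-TLR8 plasmid (wild type or dLRR2 mutant) plus NFκB-luc reporter, then exposed to compound for 6 h at 37°C, 5% CO₂. Luciferase read-out. Quadruplicate dose-response. LEC is the concentration giving an effect at least two-fold above the assay SD, averaged over two or more independent experiments.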

[1] = target: T2, Toll-like receptor 7 (Homo sapiens) (UniProt Q9NYK1); test: Agonist activity at TLR7 in human PBMC assessed as suppression of HCV replicon replication in human HuH7 luc/neo cells harboring RNA encoding bicistronic expression construct comprising wild type HCV type 1b NS3-NS5B regions exposed to conditioned media from compound treated PBMCs by luciferase reporter gene assay; assay type: cell-based
T2 sequence (whole entry): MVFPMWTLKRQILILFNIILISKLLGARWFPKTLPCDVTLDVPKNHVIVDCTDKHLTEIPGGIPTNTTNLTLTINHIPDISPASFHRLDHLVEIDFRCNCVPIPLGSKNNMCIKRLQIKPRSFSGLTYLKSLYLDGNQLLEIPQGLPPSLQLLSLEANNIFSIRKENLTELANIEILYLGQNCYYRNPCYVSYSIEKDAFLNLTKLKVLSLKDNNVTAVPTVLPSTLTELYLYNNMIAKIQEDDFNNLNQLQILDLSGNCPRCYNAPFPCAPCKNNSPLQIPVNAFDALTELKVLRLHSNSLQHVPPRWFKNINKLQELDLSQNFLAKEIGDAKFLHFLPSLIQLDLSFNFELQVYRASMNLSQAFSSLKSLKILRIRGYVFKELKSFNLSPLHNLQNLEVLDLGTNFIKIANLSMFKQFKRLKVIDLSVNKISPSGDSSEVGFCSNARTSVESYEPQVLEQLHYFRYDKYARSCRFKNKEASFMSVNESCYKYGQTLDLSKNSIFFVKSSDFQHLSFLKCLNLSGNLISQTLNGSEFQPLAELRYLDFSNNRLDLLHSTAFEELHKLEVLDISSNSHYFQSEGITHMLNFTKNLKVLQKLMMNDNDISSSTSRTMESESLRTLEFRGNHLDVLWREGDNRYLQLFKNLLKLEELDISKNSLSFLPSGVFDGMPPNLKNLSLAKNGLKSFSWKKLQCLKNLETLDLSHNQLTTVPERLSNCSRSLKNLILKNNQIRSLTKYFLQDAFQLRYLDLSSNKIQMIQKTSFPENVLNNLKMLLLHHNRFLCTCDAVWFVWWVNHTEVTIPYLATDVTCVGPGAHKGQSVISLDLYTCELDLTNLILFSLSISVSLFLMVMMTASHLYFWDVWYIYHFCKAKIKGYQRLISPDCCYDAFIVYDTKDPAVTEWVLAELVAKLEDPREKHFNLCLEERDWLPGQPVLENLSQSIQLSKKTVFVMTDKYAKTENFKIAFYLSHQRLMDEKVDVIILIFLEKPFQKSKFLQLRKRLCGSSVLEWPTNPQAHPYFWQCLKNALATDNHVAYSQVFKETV
Outline: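 PBMCs from buffy coats of at least two donors (Ficoll), in RPMI with 10% human AB serum, 2 x 10^5 cells/well, incubated overnight with compound. Supernatant transferred onto Huh7-luc/neo replicon cells plated the day before (2.2 x 10^3/well). Luciferase read after 24 h. EC50 is the concentration applied to PBMCs giving 50% luciferase reduction. Recombinant IFN-α2a standard.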

[2] = Cytotoxic activity against HEK293 cells assessed as reduction in cell viability incubated for 6 hrs; assay type: cell-based; settings: human
Outline: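 HEK293 cells transfected with the CMV-TLR7 construct alone, treated with a compound dilution series for 6 h at 37°C, 5% CO₂. Viability read by ATP luminescence. Reported as CC50.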

[3] = Metabolic stability in mouse liver microsomes assessed as drug metabolism after 15 mins at 1 uM; assay type: ADME, microsome; settings: read-out: Drug metabolism
Outline: (§1)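 Compound at 1µM incubated with liver microsomes of the stated species. Percent of compound metabolized after 15 min.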

[4] = Metabolic stability in human liver microsomes assessed as drug metabolism after 15 mins at 1 uM; assay type: ADME, microsome; settings: read-out: Drug metabolism; outline: as §1
Cytochrome P450 2C19 = Cytochrome P450 2C19 (Homo sapiens, UniProt P33261); test: Inhibition of CYP2C19 (unknown origin); assay type: ADME
Cytochrome P450 2C19, sequence (P33261 whole entry): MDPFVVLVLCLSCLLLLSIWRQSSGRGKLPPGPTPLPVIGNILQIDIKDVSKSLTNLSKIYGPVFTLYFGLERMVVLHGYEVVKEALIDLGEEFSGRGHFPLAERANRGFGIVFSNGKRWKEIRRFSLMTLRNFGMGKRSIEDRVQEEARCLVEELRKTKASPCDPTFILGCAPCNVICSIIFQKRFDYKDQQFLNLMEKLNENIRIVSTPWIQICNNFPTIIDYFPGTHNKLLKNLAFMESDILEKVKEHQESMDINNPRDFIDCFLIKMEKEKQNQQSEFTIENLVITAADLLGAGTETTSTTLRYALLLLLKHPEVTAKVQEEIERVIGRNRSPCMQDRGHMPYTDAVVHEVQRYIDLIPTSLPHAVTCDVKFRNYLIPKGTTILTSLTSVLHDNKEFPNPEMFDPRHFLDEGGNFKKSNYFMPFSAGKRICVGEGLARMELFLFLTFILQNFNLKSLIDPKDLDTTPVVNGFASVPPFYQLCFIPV

SMILES	MEC (Toll-like receptor 8) [µM]	MEC [1] [µM]	CC50 at 6 h [2] [µM]	metabolised at 0.25 h, 1 µM [3] [%]	metabolised at 0.25 h, 1 µM [4] [%]	IC50 (Cytochrome P450 2C19) [µM]
CCCCNc1nc(N)nc2cccc(OCc3ccccc3OC)c12	> 25	0.33	> 25	98	48	> 10
CCCCNc1nc(N)nc2cccc(C(=O)N[C@H](C)c3ccccc3)c12	> 25	> 25	> 25	75	32	> 10
CCCCNc1nc(N)nc2cccc(C(=O)N(C)Cc3ccccc3)c12	> 25	0.27	> 25	99	98	> 10
CCCCNc1nc(N)nc2ccccc12	0.07	–	18 to 25	–	90	–
CCCCNc1nc(N)nc2cccc(OCc3ccccn3)c12	18.5	0.043	> 25	99	60	> 10
CCCCNc1nc(N)nc2cccc(C(=O)NC(C)C)c12	15.55	0.56	> 25	45	14	> 10
CCCCNc1nc(N)nc2cccc(C(=O)N[C@@H](C)c3ccccc3)c12	> 25	0.14	> 25	68	31	> 10
CCCCNc1nc(N)nc2cccc(C(=O)NCc3ccccc3)c12	1.6	0.03	> 25	92	28	> 10
CCCCNc1nc(N)nc2cccc(OCc3cccnc3)c12	0.53	0.011	> 25	99	44	> 10
CCCCNc1nc(N)nc2cccc(OCc3nccc(OC)c3OC)c12	> 25	0.034	16	98	37	> 10
CCCCNc1nc(N)nc2cccc(OCc3ccccc3)c12	1.66	0.04	10	97	11	> 10
CCCCNc1nc(N)nc2cccc(OCc3ccc(CO)cc3OC)c12	> 25	0.018	16	98	43	> 10
CCCCNc1nc(N)nc2cccc(C(=O)NC)c12	0.39	0.15	> 25	90	23	> 10

— ChEMBL document CHEMBL4184225, “Discovery of selective 2,4-diaminoquinazoline toll-like receptor 7 (TLR 7) agonists” (Bioorg Med Chem Lett, 2018)
